Experimental data collected from several papers.
Compare with care: the assays were run in different laboratories. pIC50: −log10 of the molar value. Values after ≈ are worked out from the molar mass of the structure shown.

`O=C(NC(=S)Nc1ccccn1)c1cccs1` has a pIC50 of 6.10 (Leishmania tropica; parasite growth, resazurin; promastigote).
With `N#Cc1c(-c2ccc(Cl)cc2Cl)c(C(N)=O)c(N)n(N)c1=O` the inhibition zone was 10 mm (Saccharomyces cerevisiae; microbial growth, well diffusion; ATCC9763; 500 µg/mL).
`O=C(NC(=S)Nc1cccc(O)c1)c1ccco1` has a pIC50 of 6.17 (Leishmania tropica; parasite growth, resazurin; promastigote).
With `COc1ccc(Cc2[nH]/c(=N/C(=O)C34CC5CC(CC(C5)C3)C4)n(C)c2-c2ccc(OC(=O)c3ccc(C(F)(F)F)cc3)c(OC)c2)cc1` the pIC50 was 5.28 (Hepatitis B virus; viral replication, inhibitor; HePAD38).
For `Cc1c(C(N)=O)c(N)n(N)c(=O)c1C#N`, the inhibition zone was 11 mm (Saccharomyces cerevisiae; microbial growth, well diffusion; ATCC9763; 500 µg/mL).
`O=C(O)c1cn(C2CC2)c2cc(N3CCNCC3)c(F)cc2c1=O` gave an MIC of 0.88 µM (≈ 0.292 µg/mL) (Shigella sonnei; microbial growth; ATCC25931).
`COc1ccc(Cc2[nH]/c(=N/C(=O)C34CC5CC(CC(C5)C3)C4)n(C)c2Cc2ccc(OC)c(OC)c2)cc1` has a pIC50 of 6.62 (Hepatitis B virus; viral replication, inhibitor; HePAD38).
`O=C(NC(=S)Nc1nccs1)c1cccs1` has a pIC50 of 5.82 (Leishmania tropica; parasite growth, resazurin; promastigote).
`CC(=O)N1CCN(c2ccc(OCC3COC(Cn4ccnc4)(c4ccc(Cl)cc4Cl)O3)cc2)CC1` (stereo not shown) has an inhibition zone of 20 mm (Saccharomyces cerevisiae; microbial growth, well diffusion; ATCC9763; 500 µg/mL).
For `COc1ccc(Cc2[nH]/c(=N/C(=O)C34CC5CC(CC(C5)C3)C4)n(C)c2-c2ccc(OC(=O)C3CC3)c(OC)c2)cc1`, the pIC50 was 4.31 (Hepatitis B virus; viral replication, inhibitor; HePAD38).
